Data on 14 compounds can be found in ChEMBL document CHEMBL6134855, “Peptidomimetics Activating the Proteasome: A New Perspective for Parkinson's Treatment” (J Med Chem, 2025).

Data set [1] concerns the target T1, 20S proteasome (Homo sapiens) (UniProt P49721+P20618+P28074+P28062+P28065+P28072+P25786+P25787+P25788+P25789+P28066+P60900+O14818+Q8TAA3+P40306+A5LHX3+P49720+P28070+Q99436). Nature of the data set: Activation of human erythrocyte-derived 20S proteasome chymotrypsin-like activity using succinyl-LeuLeuValTyr-AMC as substrate assessed as fold increase in activity incubated for 1 hr by fluorescence based analysis relative to control. Conditions: filed as activator. Summed up: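 h20S proteasome 0.002 mg/mL (2.8 nM) in 50 mM Tris/HCl pH 8.0, 2% DMSO final. Suc-LLVY-AMC 100 μM final. Modulators 1.0–50 μM (TAT/6R constructs 0.5–10 μM). AMC fluorescence ex 380/em 460 nm read every 2 min for 60 min at 37 °C. Activity relative to DMSO-treated latent proteasome (100%); ≥3 replicates.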

Data set [2] concerns the target T1, 20S proteasome (Homo sapiens). Nature of the data set: Activation of human erythrocyte-derived 20S proteasome using Dabcyl-EDANS as FRET-type substrate at 1.0 to 50 uM measured every two mins for 60 mins by fluorescence based analysis. Type of data set: cell-based. Particulars: filed as activator, dose 1-50 µM. The essentials: (§1)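 Latent human 20S proteasome (0.002 mg/mL, 2.8 nM) in 50 mM Tris/HCl pH 8.0 with 2% DMSO. AMC substrates at 100 μM final (ex 380/em 460 nm); Dabcyl-EDANS at 15 μM final (ex 335/em 493 nm). Modulators at 1.0–50 μM; TAT- or 6R-containing constructs at 0.5–10 μM. Read every 2 min for 60 min at 37 °C. Activity relative to DMSO-treated proteasome (100%). ≥3 independent replicates.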

For data set [3] the target is unchanged. Nature of the data set: Activation of human erythrocyte-derived 20S proteasome chymotrypsin-like activity using Suc-LLVY-AMC as substrate at 1.0 to 50 uM measured every two mins for 60 mins by fluorescence based analysis. Particulars: filed as activator, dose 1-50 µM.
A short description of data set [4]: Proteolytic stability of compound in human plasma assessed as protease-mediated degradation by measuring compound remaining at 200 uM incubated for 30 mins by UHPLC analysis. Conditions: read-out: Stability. The data set is classed as ADME, cell-free. Summed up: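 Compound (200 μM final, dissolved in water) incubated in human serum at 37 °C for 30 min. Samples every 5 min quenched 1:1 with 6% TCA and centrifuged. Supernatant analysed by UHPLC (UV 223 nm) for intact compound; cleavage sites identified by MS.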

Data set [5] addresses T1, 20S proteasome (Homo sapiens). Nature of the data set: Activation of human erythrocyte-derived 20S proteasome trypsin-like activity using Boc-LRR-AMC as substrate at lower concentration measured every two mins for 60 mins by fluorescence based analysis. Conditions: filed as activator. The essentials:
as §1

For data set [6] the target is unchanged. Nature of the data set: Activation of human erythrocyte-derived 20S proteasome using Dabcyl-EDANS as FRET-type substrate at lower concentration measured every two mins for 60 mins by fluorescence based analysis. The data set is classed as cell-based. Particulars: filed as activator. Summed up: as §1
The target is the same in data set [7]. Nature of the data set: Activation of human erythrocyte-derived 20S proteasome caspase-like activity using Z-LLE-AMC as substrate at lower concentration measured every two mins for 60 mins by fluorescence based analysis. Conditions: filed as activator. Summed up: as §1
The target is the same in data set [8]. Nature of the data set: Activation of human erythrocyte-derived 20S proteasome chymotrypsin-like activity using Suc-LLVY-AMC as substrate at lower concentration measured every two mins for 60 mins by fluorescence based analysis. Conditions: filed as activator. The essentials:
as §1

For data set [9] the target is unchanged. In words: Activation of human erythrocyte-derived 20S proteasome chymotrypsin-like activity using Suc-LLVY-AMC as substrate at higher concentration measured every two mins for 60 mins by fluorescence based analysis. Conditions: filed as activator. Summed up: as §1
The target is the same in data set [10]. In words: Activation of human erythrocyte-derived 20S proteasome chymotrypsin-like activity using Suc-LLVY-AMC as substrate at 1 uM measured every two mins for 60 mins by fluorescence based analysis. Conditions: filed as activator. Summed up: as §1
A short description of data set [11]: Permeability of compound in PBS incubated for 22 hrs by PAMPA-BBB assay. The data set is classed as ADME. The essentials:
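PAMPA-BBB with a 2% porcine brain lipid membrane. Compounds were diluted from 10 mM aqueous stocks to 500 μM in 0.1 M PBS containing 5% DMSO and incubated 22 h at 37 °C with shaking at 250 rpm. Read-out was fluorescence after reaction with 0.02% fluorescamine (absorbance at 290 nm for propranolol). Pe calculated as linear permeation velocity. Three biological replicates.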
A general note: In PAMPA a lipid-coated filter parts donor from acceptor wells.

The target in data set [12] is T1, 20S proteasome (Homo sapiens). In words: Activation of human erythrocyte-derived 20S proteasome using Dabcyl-EDANS as FRET-type substrate assessed as fold increase in activity at 1.0 to 50 uM measured every two mins for 60 mins by fluorescence based analysis relative to control. Type of data set: cell-based. Conditions: filed as activator, dose 1-50 µM. The essentials: as §1

Data set [13] shares this target. Nature of the data set: Activation of human erythrocyte-derived 20S proteasome chymotrypsin-like activity using Suc-LLVY-AMC as substrate assessed as fold increase in activity at 1.0 to 50 uM measured every two mins for 60 mins by fluorescence based analysis relative to control. Particulars: filed as activator, dose 1-50 µM. Summed up:
as §1

Calls of active or inactive are those of the source. The calls are words filed in the database; no cut-off is given here. Where a SMILES comes first, the peptide text is derived from it. [ ]: non-standard residue; d: D form. N(4-MeOBn)Gly = COc1ccc(CNCC(=O)O)cc1; NMeY = CN[C@@H](Cc1ccc(O)cc1)C(=O)O; Gly(N-CH2CH2OH) = O=C(O)CNCCO; NMeK = CN[C@@H](CCCCN)C(=O)O; Nlys = NCCCCNCC(=O)O

As for `N=C(N)NCCC[C@H](NC(=O)CN)C(=O)N[C@@H](CCCCN)C(=O)N[C@@H](CCCCN)C(=O)N[C@@H](CCCNC(=N)N)C(=O)N[C@@H](CCCNC(=N)N)C(=O)N[C@@H](CCC(N)=O)C(=O)N1Cc2ccccc2CC1C(=O)N1[C@@H](C(=O)N[C@@H](CCCNC(=N)N)C(=O)N2CCC[C@H]2C(=O)N[C@@H](CO)C(=O)O)C[C@@H]2CCCC[C@@H]21` (some centres not stated), the fold change (FC) in data set [1] amounted to 8.

As to `NCCCC[C@H](NC(=O)[C@H](CCCCN)NC(=O)[C@@H](N)CCCCN)C(=O)Nc1cc(NC(=O)[C@H](CCCCN)NC(=O)[C@H](CCCCN)NC(=O)[C@@H](N)CCCCN)cc(NC(=O)[C@H](CCCCN)NC(=O)[C@H](CCCCN)NC(=O)[C@@H](N)CCCCN)c1`, the fold change (FC) in [1] came out at 10.

Consider `C[C@@H](O)[C@H](NC(=O)[C@H](Cc1ccccc1)NC(=O)[C@H](Cc1ccc(O)cc1)NC(=O)[C@@H](N)CCCCN)C(=O)NCC(=O)N[C@@H](CO)C(=O)N[C@@H](CCCCN)C(=O)N[C@@H](CC(=O)O)C(=O)N[C@@H](Cc1c[nH]c2ccccc12)C(=O)N[C@@H](CCCNC(=N)N)C(=O)N(CCO)CC(=O)N[C@@H](Cc1ccc(O)cc1)C(=O)N[C@@H](Cc1ccc(O)cc1)C(=O)N[C@@H](CO)C(=O)O` (H-KYFTGSKDWR[Gly(N-CH2CH2OH)]YYS-OH), for which the outcome in [2] was Active. The Activity entry in data set [3] was “Active; Lower Capacity Of Activation Is Observed”.

On to `COc1ccc(CN(CC(=O)N[C@@H](CCCNC(=N)N)C(=O)N[C@@H](CCCNC(=N)N)C(=O)N[C@@H](Cc2ccc(O)cc2)C(=O)N[C@@H](Cc2ccc(O)cc2)C(=O)N[C@@H](CO)C(=O)O)C(=O)[C@H](CC(=O)O)NC(=O)[C@H](CCCCN)NC(=O)[C@H](CO)NC(=O)CNC(=O)[C@@H](NC(=O)[C@H](Cc2ccccc2)NC(=O)[C@H](Cc2ccc(O)cc2)NC(=O)[C@@H](N)CCCCN)[C@@H](C)O)cc1` (H-KYFTGSKD[N(4-MeOBn)Gly]RRYYS-OH), for which the outcome in data set [2], in data set [6] and in [8] was Active. The remaining at 0.5 h, 200 µM in data set [4] was under 30%. The Activity entry in [5] and in [7] was “Weak_effect” in each case.

Take `C[C@@H](O)[C@H](NC(=O)[C@H](Cc1ccccc1)NC(=O)[C@H](Cc1ccc(O)cc1)NC(=O)[C@@H](N)CCCCN)C(=O)NCC(=O)N[C@@H](CO)C(=O)N(CCCCN)CC(=O)N[C@@H](CC(=O)O)C(=O)N[C@@H](Cc1ccc(O)cc1)C(=O)N[C@@H](CCCNC(=N)N)C(=O)N[C@@H](CCCNC(=N)N)C(=O)N[C@@H](Cc1ccc(O)cc1)C(=O)N[C@@H](Cc1ccc(O)cc1)C(=O)N[C@@H](CO)C(=O)O` (H-KYFTGS[Nlys]DYRRYYS-OH): the outcome in [9] was Active.

As to `COc1ccc(CN(CC(=O)N[C@@H](Cc2ccccc2)C(=O)N[C@H](C(=O)NCC(=O)N[C@@H](CO)C(=O)N[C@@H](CCCCN)C(=O)N[C@@H](CC(=O)O)C(=O)N[C@@H](Cc2ccc(O)cc2)C(=O)N[C@@H](CCCNC(=N)N)C(=O)N[C@@H](CCCNC(=N)N)C(=O)N[C@@H](Cc2ccc(O)cc2)C(=O)N[C@@H](Cc2ccc(O)cc2)C(=O)N[C@@H](CO)C(=O)O)[C@@H](C)O)C(=O)[C@@H](N)CCCCN)cc1` (H-K[N(4-MeOBn)Gly]FTGSKDYRRYYS-OH), the Activity result in data set [10] is “Moderate_effect”.

`COc1ccc(CN(CC(=O)N[C@@H](CCCNC(=N)N)C(=O)N[C@@H](CCCNC(=N)N)C(=O)N[C@@H](Cc2ccc(O)cc2)C(=O)N[C@@H](Cc2ccc(O)cc2)C(=O)N[C@@H](CO)C(=O)O)C(=O)[C@H](CC(=O)O)NC(=O)[C@H](CCCCN)NC(=O)[C@H](CO)NC(=O)CNC(=O)[C@@H](NC(=O)[C@H](Cc2ccccc2)NC(=O)CN(Cc2ccc(OC)cc2)C(=O)[C@@H](N)CCCCN)[C@@H](C)O)cc1` (H-K[N(4-MeOBn)Gly]FTGSKD[N(4-MeOBn)Gly]RRYYS-OH): the result in data set [2], in data set [6] and in data set [8] was Active. Besides, the Activity result in data set [5] and in data set [7] was “Weak_effect” throughout.

With `CN[C@@H](CCCCN)C(=O)N(C)[C@@H](Cc1ccc(O)cc1)C(=O)N[C@@H](Cc1ccccc1)C(=O)N[C@H](C(=O)NCC(=O)N[C@@H](CO)C(=O)N[C@@H](CCCCN)C(=O)N[C@@H](CC(=O)O)C(=O)N[C@@H](Cc1c[nH]c2ccccc12)C(=O)N[C@@H](CCCNC(=N)N)C(=O)N[C@@H](CO)C(=O)N[C@@H](Cc1ccc(O)cc1)C(=O)N[C@@H](Cc1ccc(O)cc1)C(=O)N[C@@H](CO)C(=O)O)[C@@H](C)O` (H-[NMeK][NMeY]FTGSKDWRSYYS-OH), the result in [2] was Active.

As for `C[C@@H](O)[C@H](NC(=O)[C@H](Cc1ccccc1)NC(=O)[C@H](Cc1ccc(O)cc1)NC(=O)CNCCCCN)C(=O)NCC(=O)N[C@@H](CO)C(=O)N[C@@H](CCCCN)C(=O)N[C@@H](CC(=O)O)C(=O)N[C@@H](Cc1c[nH]c2ccccc12)C(=O)N[C@@H](CCCNC(=N)N)C(=O)N[C@@H](CO)C(=O)N[C@@H](Cc1ccc(O)cc1)C(=O)N[C@@H](Cc1ccc(O)cc1)C(=O)N[C@@H](CO)C(=O)O` (H-[Nlys]YFTGSKDWRSYYS-OH), the permeability entry in data set [11] was “Impermeable”.

In the case of `C[C@@H](O)[C@H](NC(=O)[C@H](Cc1ccccc1)NC(=O)[C@H](Cc1ccc(O)cc1)NC(=O)CNCCCCN)C(=O)NCC(=O)N[C@@H](CO)C(=O)N[C@@H](CCCCN)C(=O)N[C@@H](CC(=O)O)C(=O)N[C@@H](Cc1c[nH]c2ccccc12)C(=O)N[C@@H](CCCNC(=N)N)C(=O)N(CCO)CC(=O)N[C@@H](Cc1ccc(O)cc1)C(=O)N[C@@H](Cc1ccc(O)cc1)C(=O)N[C@@H](CO)C(=O)O` (H-[Nlys]YFTGSKDWR[Gly(N-CH2CH2OH)]YYS-OH), the result in [2] was Active. In addition, the Activity result in data set [3] is “Active; Lower Capacity Of Activation Is Observed”.

Consider `C[C@@H](O)[C@H](NC(=O)[C@H](Cc1ccccc1)NC(=O)[C@H](Cc1ccc(O)cc1)NC(=O)CNCCCCN)C(=O)NCC(=O)N[C@@H](CO)C(=O)N[C@@H](CCCCN)C(=O)N[C@@H](CC(=O)O)C(=O)N[C@@H](Cc1ccc(O)cc1)C(=O)N[C@@H](CCCNC(=N)N)C(=O)N[C@@H](CCCNC(=N)N)C(=O)N[C@@H](Cc1ccc(O)cc1)C(=O)N[C@@H](Cc1ccc(O)cc1)C(=O)N[C@@H](CO)C(=O)O` (H-[Nlys]YFTGSKDYRRYYS-OH), for which the result in data set [2], in [6] and in [8] was Active.

Turning to `C[C@@H](O)[C@H](NC(=O)[C@H](Cc1ccccc1)NC(=O)[C@H](Cc1ccc(O)cc1)NC(=O)CNCCCCN)C(=O)NCC(=O)N[C@@H](CO)C(=O)N(CCCCN)CC(=O)N[C@@H](CC(=O)O)C(=O)N[C@@H](Cc1ccc(O)cc1)C(=O)N[C@@H](CCCNC(=N)N)C(=O)N[C@@H](CCCNC(=N)N)C(=O)N[C@@H](Cc1ccc(O)cc1)C(=O)N[C@@H](Cc1ccc(O)cc1)C(=O)N[C@@H](CO)C(=O)O` (H-[Nlys]YFTGS[Nlys]DYRRYYS-OH), in [9], the result was Active. Besides, in [10], the Activity entry was “Moderate_effect”.

On to H-KYFTGSKDWRSYYS-OH, for which the remaining at 0.5 h, 200 µM in data set [4] was at most 10%. In addition, the fold change (FC) in data set [12] came out at 12; in data set [13], 8.

On to H-KYFTGSKDYRRYYS-OH, for which the remaining at 0.5 h, 200 µM in data set [4] is at most 10%. The outcome in data set [6] and in [8] was Active.
